Compounds with a hit are over-represented: about 3.9% of the library has one in this group of screens.
m5-HT2A agonist = agonists of mouse serotonin 5-HT2A receptor (HTR2A) | activation, % at 7.6 µM | P35363 | 360,000 compounds, 0.66% hits | CHO-K1 mHTR2A beta-arrestin complementation, luminescence; percent of 30 µM serotonin response;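 active means activation above a run cutoff, the mean activation of all tested compounds plus 3 SD, cut at about 14% in these data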;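 further: 0% = plate median of compound wells and 100% = 30 µM serotonin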
Target sequence (P35363 whole entry, looked up): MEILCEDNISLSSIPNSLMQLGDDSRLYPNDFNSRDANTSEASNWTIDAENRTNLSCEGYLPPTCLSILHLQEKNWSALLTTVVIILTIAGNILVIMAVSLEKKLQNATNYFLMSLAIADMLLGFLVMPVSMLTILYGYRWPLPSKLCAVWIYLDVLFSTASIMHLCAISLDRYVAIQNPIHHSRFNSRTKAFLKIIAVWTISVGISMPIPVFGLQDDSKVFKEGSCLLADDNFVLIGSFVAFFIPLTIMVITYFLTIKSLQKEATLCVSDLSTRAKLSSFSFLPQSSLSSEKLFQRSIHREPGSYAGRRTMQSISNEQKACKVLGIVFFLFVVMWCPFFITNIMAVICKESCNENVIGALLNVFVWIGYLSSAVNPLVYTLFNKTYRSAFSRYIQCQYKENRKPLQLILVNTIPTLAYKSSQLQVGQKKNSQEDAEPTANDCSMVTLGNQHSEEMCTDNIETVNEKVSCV
CHRM1 antagonist = antagonists of human M1 muscarinic receptor; P11229; CHO-K1 hM1, Fluo-8 calcium fluorescence, ACh EC80 antagonist; inhibition, % at 3 µM; 360,000 compounds, 1.3% hits;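 active means percent inhibition above its own plate's cutoff, namely the mean of that plate's compound wells plus 3 SD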;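 further: peak over basal fluorescence ratio during 140 s after agonist addition; 0% = ACh EC80 plus DMSO and 100% = DMSO alone without agonist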
TAAR1 antagonist = antagonists of human TAAR1 | 360,000 compounds, 1.5% hits | inhibition, % at 3 µM | CHO RD-HGA16 TAAR1, Fluo-8 calcium fluorescence, antagonist;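 active means inhibition above a per-plate cutoff, the mean inhibition of test compounds on that plate plus 3 SD, cut at about 49% in these data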;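 further: 0% = DMSO plus EC80 beta-PEA response and 100% = DMSO alone without agonist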
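Test system – hTAAR1-expressing CHO RD-HGA16 cells, Gα16-coupled · Reagent – β-PEA at EC80 concentration, post-compound challenge · Compound dosing – 3 µM, single point · Timing – 140 s kinetic read after compound, 140 s after agonist · Detection – Fluo-8 intracellular calcium dye fluorescence, real-time kinetic reads · Control set – DMSO and EC80 PEA controls · Repeats – n of 1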
CHRM1 agonist = activates human CHRM1 receptor; P11229; CHO-K1 hM1, Fluo-8 calcium fluorescence, agonist mode; 0% DMSO, 100% acetylcholine EC100; activation, % at 3 µM; 360,000 compounds, 0.33% hits; AID 588814;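 active means activation above the run's mean compound activation plus 3 SD, cut at about 16% in these data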;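 further: peak over basal fluorescence ratio within a 140 s kinetic read after compound addition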
M1 PAM = human CHRM1 positive allosteric modulation. P11229. CHO-K1 hM1, Fluo-8 calcium fluorescence, ACh EC20; 0% = ACh EC20, 100% = maximal ACh. activation, % at 3 µM. 360,000 compounds, 0.088% hits; in the data active means activation above about 19%, passing the limit was not always enough
TAAR1 agonist = agonists of human TAAR1; 360,000 compounds, 0.99% hits; activation, % at 3 µM; CHO RD-HGA16 TAAR1, Fluo-8 calcium fluorescence; vehicle wells 0%, saturating PEA agonist 100%; AID 624467;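 active means activation above the mean activation of all test compounds in the run plus 3 SD, cut at about 38% in these data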
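Test system: RD-HGA16 (CHO) cells co-expressing Gα16 and hTAAR1 | Doses: Single dose, 3 µM | Schedule: 17-24 h seeding, 75 min 37 °C dye, 30 min RT | Evaluation: % activation from peak over basal fluorescence ratio, DMSO-to-PEA scaled | Technique: Kinetic Fluo-8 calcium fluorescence | Benchmarks: Low control DMSO, high control PEA (EC100)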
The depositor's hits bear a star; nt = no result given.

SMILES	m5-HT2A agonist	CHRM1 antagonist	TAAR1 antagonist	CHRM1 agonist	M1 PAM	TAAR1 agonist
O=C(C[C@H]1C/C=C\C[C@H](NC(=O)OCC2c3ccccc3-c3ccccc32)C(=O)OC[C@@H]2CCCN2C1=O)NCCO	6	1	10	-14	1	11
Cc1[nH]c2ccccc2c1C(=O)CSc1nccc(=O)[nH]1	0	0	-23	-4	1	2
CCCNCCC(c1ccco1)c1ccccc1OC (stereo not drawn)	-1	41*	6	-7	-26	10
C[C@@H]1CN([C@H](C)CO)C(=O)CCCn2cc(nn2)CO[C@H]1CN(C)C(=O)Nc1cccc(Oc2ccccn2)c1	6	-14	-23	-11	11	4
Cc1cc(C)cc(CC(=O)N2CCC2(C)C(=O)NS(=O)(=O)c2cccc(OC(F)F)c2)c1 (stereo not drawn)	-1	-7	-10	-3	2	1
Cc1cc(C)c(CSc2ncc(-c3ccc([N+](=O)[O-])cc3)[nH]2)c(C)c1	-5	41	60*	-3	-20	7
O=C1N[C@@H](Cc2ccccc2)COC(=O)[C@@H](Cc2ccc(F)cc2)C/C=C\C[C@@H]1CC(=O)N(CCO)Cc1ccccc1	-13	0	54*	2	15	28
O=C(CN1CCCC1)N1c2ccccc2Sc2ccc(Cl)cc21	-4	99*	-17	-10	-29	4
O=S(=O)(NCc1ccccc1)c1ccc(-c2cnc(C3CC3)o2)cc1	1	27	2	1	-13	-1
COc1ccccc1CCNC(=O)c1ccccc1SCC(=O)N1CCCC1	4	-16	5	-5	11	1
CC(Oc1ccc2c(-c3ccccc3)cc(=O)oc2c1)C(=O)N1CCC[C@@H]1C(N)=O (stereo partly drawn)	-1	4	2	-5	-2	3
CCC(C)NS(=O)(=O)c1ccc(S(=O)(=O)N2CCCC3(CCCCC3)C2)cc1 (stereo not drawn)	-3	36*	36	-5	-22	7
CN(C)c1ccc(/C=C/C(=O)c2ccc(O)cc2)cc1	-5	30	31	53*	-18	49*
CNC(=O)c1c(NC(=O)c2ccc(S(=O)(=O)N3CCCc4ccccc43)cc2)sc2c1CCN(C)C2	-1	-11	-20	0	5	9
Cc1ccc(NC(=O)c2cc([N+](=O)[O-])ccc2N2CCOCC2)cc1S(=O)(=O)N(C)C	-7	52*	-10	-5	-23	4
Cc1ccc(-n2ncc3c2CCCC3NC(=O)c2ccoc2)cc1C (stereo not drawn)	0	-5	-3	-1	2	1
COc1ccc(N2CCN(CC(=O)Nc3nc(C)cs3)CC2)cc1	1	-11	7	5	16	4
CC(=O)c1cccc(NC(=O)Nc2ccc3c(c2)N(C)C(=O)CS3)c1	-7	35*	66*	5	-18	27
COc1ccc2c(c1)C=C(CN1CCN(C3CCCC3)C(CCO)C1)CO2 (stereo not drawn)	-1	95*	-6	-4	-20	4
CN(C)CCCNC(=O)N1c2ccccc2C=Cc2ccccc21	-3	97*	1	-9	-29	2
COC(=O)c1cc2c(c3c4cc(F)ccc4n(S(=O)(=O)c4ccc(C)cc4)c13)C(=O)N(Cc1ccc(N(C)C)cc1)C2	nt	nt	4	nt	nt	-2
CN(CCOC(=O)C1c2ccccc2Oc2ccccc21)C(C)(C)C	1	98*	nt	-3	-22	nt
CCc1ccccc1NC(=O)c1ccc(CN2CCC(Cc3ccccc3)CC2)cc1	-14	38*	-20	-4	-20	2
N#Cc1ccc(-c2ccc(OCC(=O)Nc3cccnc3)cc2)cc1	12	18	59*	3	-12	10
CN(C)S(=O)(=O)c1cccc(NC(=O)c2cc(=O)[nH]c3ccccc23)c1	-3	0	1	-10	-1	2
SMILES	m5-HT2A agonist	CHRM1 antagonist	TAAR1 antagonist	CHRM1 agonist	M1 PAM	TAAR1 agonist
O=C(N/N=C/c1ccccc1)c1ccc(CN2C(=O)c3cccc4cccc2c34)cc1	0	-8	31	43*	10	0
CC(OC(=O)c1ccccn1)C(=O)Nc1nc(-c2ccc(F)c(F)c2)cs1 (stereo not drawn)	-4	-6	25	1	1	7
O=C(Nc1cccc(C(=O)O)c1)/C(=C\c1ccc2c(c1)OCO2)NC(=O)c1ccc(Br)cc1	7	-3	12	-3	11	5
CNC(=O)c1cnn(-c2nc(-c3ccc(OC)cc3)cs2)c1C(F)(F)F	2	-6	11	-5	3	-3
COCc1ccc([C@@H]2C[C@H]3CN(Cc4ccccc4C)C(=O)[C@]34CCCN24)o1	0	-18	8	-5	2	-4
CN(Cc1ccc(OC(F)F)cc1)C(=O)c1cccc(S(=O)(=O)N2CCN(Cc3ccccc3)CC2)c1	2	33*	49*	-3	-14	5
C=CCC[C@H](Cc1ccc(F)cc1)C(=O)OC[C@@H](Cc1c[nH]c2ccccc12)NC(=O)[C@@H](CC=C)CC(=O)N(CCO)Cc1ccccc1	5	-8	51*	-1	6	6
CN(Cc1ccccc1)C(=O)Nc1c(Cl)cccc1Cl	10	-5	-14	-8	6	1
CC(=O)C1=CN(Cc2ccccc2)CCC1=O	-5	-13	-8	-3	9	1
CN(Cc1cccnc1)C(=O)c1cc(COc2ccc3c(c2)CCCC3)on1	-2	64*	16	0	-21	4
CC(=O)N1CCN(Cc2cc(=O)oc3cc(C)cc(C)c23)CC1	9	-2	-14	3	16	1
Cc1c(C(C)(C)O)[nH]c2cc(C(F)(F)F)ccc12	0	3	6	0	-6	15
O=C(Nc1ccc(F)cc1)C1CCCN(S(=O)(=O)c2cccc3nonc23)C1 (stereo not drawn)	-2	-8	7	-4	4	0
CCSc1nnc(NC(=O)CC)s1	0	-3	7	16*	4	0
C=CCSc1nc2sc(C)c(C)c2c(=O)[nH]1	-6	39*	-10	-10	-20	-1
CCc1nc2ccc(C(=O)N3CCN(C)CC3)cn2c1N(C)CCCc1ccccc1	-5	33*	-4	-8	-30	3
COc1ccc(CSc2nc3ccccc3c(=O)[nH]2)cc1F	0	13	50*	0	-7	16

High-throughput results as filed in PubChem.
